# Compound activity from PubChem BioAssay.
# Only a selection was taken, and hits are over-represented in it overall.
# XBP1 UPR activ: activators of adaptive XBP1 UPR arm, primary screen, cell-based, CHO-XBP1 luciferase reporter, luminescence, uHTS; AID 463104, 2010; IRE1-XBP1 UPR activation; percent of tunicamycin response, DMSO as zero; hit rate 0.33% among 330,000; activation, % at 20 µM;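 active = versus positive control, 20 µM dose yields 30% or more activation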;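 note: 100% = tunicamycin at 10 µg/mL and 0% = DMSO only wells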
#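 Assay system: IRE1-XBP1 luciferase reporter CHO line. Input: 1000 cells/well. Buffer or medium: F12 with 10% serum. Doses: 20 µM, 1% DMSO. Times: overnight seeding at 37 °C, 6 h compound treatment at 37 °C. Technique: Steady-Glo luciferase glow luminescence, 10 min after reagent addition.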
# V-ATPase pHluor: regulators of yeast V-ATPase proton pumping, primary screen, pHLuorin cytosolic pH fluorescence; response, % at 10 µM; hit rate 0.37% among 350,000; AID 504577, 2011; S. cerevisiae; in the data active = response mostly above about 7.3%, no sharp cut-off; inactive = mostly below about 5.4%; note: actives read high
# CHOP inhibitor: inhibitors of CHOP promoter induction, primary screen, cell-based, unfolded protein response, luciferase reporter; inhibition, % at 10 µM; CHO-K1 CHOP-promoter luciferase, tunicamycin-induced, 15-18 h; hit rate 3.8% among 220,000;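 active = compounds that reduced the stress-induced luciferase reporter signal by more than about 70% of percent inhibition, limit read from the data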;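 note: 0% = tunicamycin plus vehicle and 100% = wells without tunicamycin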
# UPR CHOP act: activators of apoptotic CHOP UPR arm, primary screen, cell-based, CHO-CHOP luciferase reporter, luminescence, uHTS; UPR activation; percent of tunicamycin response over DMSO baseline; activation, % at 10 µM; hit rate 0.34% among 330,000; AID 449763, 2010;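 active = at 10 µM dose, activation of 40% or more, normalized to positive control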;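 note: 100% = tunicamycin at 10 µg/mL and 0% = DMSO alone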
#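 Assay system: CHO-CHOP cells, stable luciferase reporter of PERK-eIF2a-CHOP signalling / Buffer or medium: F12 plus 10% serum / Compound dosing: one dose, 10 µM in 0.5% DMSO / Times: 6 h compound treatment, 37 °C / Technique: luciferase luminescence / Read-out: % reporter activation, DMSO baseline versus tunicamycin full activation / Benchmarks: tunicamycin and DMSO controls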
# TbMetRS inhib: T. brucei MetRS inhibitors, primary screen, biochemical, luminescence | methionyl-tRNA synthetase (Trypanosoma brucei brucei) | purified T. brucei MetRS, ATP depletion, Kinase-Glo luminescence | inhibition, % at 11.9 µM | hit rate 0.4% among 360,000;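 active = inhibition above a per-plate cutoff of the control wells' mean inhibition plus 3 SD, cut at about 5.5% in these data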;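 note: 0% = DMSO wells median and 100% = median of wells with control inhibitor compound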
#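 Dosing: 11.9 µM compound single dose, 0.9% DMSO; Assay system: purified T. brucei MetRS enzyme; Measured by: Kinase-Glo luciferase luminescence reporting remaining unconsumed ATP; Schedule: 15 min plus 2 h at 25 °C.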
# Tb MetRS conf: T. brucei MetRS inhibitors, confirmation, biochemical, luminescence; shares compounds with TbMetRS inhib; T. brucei MetRS enzyme, luminescence (ATP depletion); inhibition, % at 11.9 µM; hit rate 93% among 1,400; in the data active = inhibition above about 7%
# Jurkat tox: Jurkat T cell cytotoxicity, cytotoxicity control for T. brucei MetRS inhibitor project, luminescence, high throughput | inhibition, % at 8.3 µM | Jurkat cells viability, ATP luminescence | hit rate 12% among 1,400 | shares compounds with TbMetRS inhib; in the data active = inhibition above about 15%;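 note: 0% = vehicle and 100% = reference inhibitor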
# Tb MetRS inh FP: T. brucei MetRS inhibitors, orthogonal assay for T. brucei MetRS inhibitor project, biochemical, fluorescence polarization. shares compounds with TbMetRS inhib. purified T. brucei MetRS. inhibition, % at 11.9 µM. hit rate 44% among 1,400. AID 651607, 2012; in the data active = inhibition above about 17%;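 note: 0% = vehicle wells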
# * = called active by the depositor; / = no result shown; ! = repeats disagree.
SMILES,XBP1 UPR activ,V-ATPase pHluor,CHOP inhibitor,UPR CHOP act,TbMetRS inhib,Tb MetRS conf,Jurkat tox,Tb MetRS inh FP
COc1ccc(OCc2cc(C(=O)NCc3nc(C)cs3)no2)c(Cl)c1,-0.4,-0.2,/,4.3,6.2*,29.2*,1.3,20.9*
O=C(Cc1ccc(Br)cc1)Nc1cccc(S(=O)(=O)N2CCOCC2)c1,0.9,-3.5,/,-0.2,54.7*,76.2*,7.5,57.5*
CCN(CC)CCNC(=O)c1ccc(NC(=O)c2ccc(-n3cncn3)c([N+](=O)[O-])c2)cc1,/,-4.9,/,/,17.4*,36.5*,6.5,9.8
CCc1c(O)nc(SCC(=O)Nc2ccccc2)n(-c2ccccc2)c1=O,-3.9,-2.8,33.8,-1.8,-1.2,/,/,/
CCN1C(=O)C(CC(=O)Nc2ccc(OC)cc2)N(CCc2ccc(F)cc2)C1=S (stereo not drawn),-1.5,5.8,29.1,0.8,38.8*,45.7*,8.7,33.0*
COc1ccc(NC(=O)N(C)[C@H]2C[C@H]3c4[nH]c5ccccc5c4CCN3C(=O)[C@H]2[C@H](C)O)cc1,/,2.1,/,/,1.7,/,/,/
CN1CC(=O)N2C(c3cccc([N+](=O)[O-])c3)c3[nH]c4ccccc4c3C[C@H]2C1=O (stereo partly drawn),-6.1,0.3,/,0.4,77.8*,104.7*,-4.5,91.2*
CCn1cc(S(=O)(=O)N2CCN(c3ccc(Cl)cc3)CC2)cn1,-4.8,8.1,/,1.4,-0.1,/,/,/
CCOC(=O)c1nnc(-c2cccs2)nc1Oc1ccccc1C(=O)OC,4.2,-2.7,-1.0,1.2,-1.0,/,/,/
O=C(C[C@H]1C(=O)N(c2ccc(Br)cc2)C[C@@H]1Cc1ccccc1)Nc1ccccc1,/,2.4,/,/,0.2,/,/,/
O=C(CSc1nc2ccccc2[nH]1)NCc1ccc2c(c1)OCO2,-3.5,-1.2,12.8,-1.0,28.4*,43.0*,1.2,19.7*
COc1ccc(N2C(=O)C(CC(=O)Nc3ccc(Cl)cc3)N(NC(=O)c3cccc(F)c3)C2=S)cc1 (stereo not drawn),-1.4,1.0,23.9,1.6,38.8*,50.8*,-8.8,24.3*
CS(=O)(=O)Cc1nc2ccccc2n1CC(=O)Nc1cccc(S(=O)(=O)N2CCCC2)c1,/,-5.4,/,/,10.2*,33.0*,0.0,9.6
CC(O)COc1ccc(/C(=N/O)c2ccccc2)cc1 (stereo not drawn),2.9,-3.7,7.2,3.8,-0.5,/,/,/
O=C(Nc1c(F)cccc1F)C(c1ccccc1)c1ccccc1,-0.8,-3.5,/,3.5,0.4,/,/,/
O=C(CC(=O)Nc1ccc(F)cc1)Nc1ccc(F)cc1,-1.3,2.9,/,-0.8,7.0*,18.1*,-8.0,5.6
O=C(O)CC1S/C(=N/N=C/c2ccc(-c3ccc(Cl)cc3[N+](=O)[O-])o2)NC1=O (stereo not drawn),-1.9,0.6,11.4,-0.3,10.8*,14.1*,-4.0,12.2
Cc1ccc(S(=O)(=O)N2CCN(c3ccc(S(=O)(=O)N4CCOCC4)cn3)CC2)cc1,4.0,-5.7,8.2,3.2,-2.2,/,/,/
Cc1ccc2nc(-c3cccc(NC(=O)c4ccco4)c3)[nH]c2c1,-0.1,0.1,2.2,5.6,6.0*,9.1*,9.4,56.3*
COc1cc(CNC(C)(C)CO)cc(Br)c1OCc1ccccc1,-0.8,0.7,-11.7,1.3,-0.2,/,/,/
Cc1ccc(C)c(NS(=O)(=O)c2ccc3oc(=O)ccc3c2)c1,-3.3,-0.3,/,0.6,-0.5,/,/,/
O=C(NCCN1CCOCC1)c1cc(Cl)ccc1[N+](=O)[O-],-5.0,/,17.2,0.7,/,/,/,/
COc1ccc(NC(=O)Nc2ccccc2)cc1S(=O)(=O)N1CCCCC1,4.4,4.6,33.2,-1.6,11.2*,27.0*,6.6,14.6
Clc1ccc(CN=C2Nc3ccccc3CS2)cc1,4.4,4.5,65.4,2.1,12.2*,25.4*,1.5,14.4
COc1cccc(C2c3[nH]c4ccccc4c3C[C@H]3C(=O)N(c4ccccc4C(=O)N4CCCC4C(=O)O)C(=O)N23)c1 (stereo partly drawn),-1.2,1.3,/,-0.9,6.4*,15.8*,-0.7,4.2
SMILES,XBP1 UPR activ,V-ATPase pHluor,CHOP inhibitor,UPR CHOP act,TbMetRS inhib,Tb MetRS conf,Jurkat tox,Tb MetRS inh FP
NS(=O)(=O)c1ccc(CCNC(=O)C(=O)c2c[nH]c3ccccc23)cc1,0.2,-1.0,11.4,-0.8,11.6*,25.6*,-5.3,9.8
COc1ccc(S(=O)(=O)N2CCCCC2c2cc(C(=O)Nc3ccc4c(c3)OCO4)no2)cc1 (stereo not drawn),/,/,/,/,-0.1,/,/,/
COc1cccc(CN=C2Nc3ccccc3CS2)c1,3.1,-1.3,-6.7,4.9,6.1*,10.7*,13.3,3.2
Cc1cc(NS(=O)(=O)c2ccc(Nc3nc(-c4ccc(C)c(C)c4)cs3)cc2)no1,1.5,-0.5,47.4,1.0,1.6,/,/,/
O=C(Nc1ccc(Cl)cc1)Nc1ccc(S(=O)(=O)Nc2ncccn2)cc1,-2.1,0.6,-7.0,1.1,6.2*,8.4*,-0.8,2.0
Cn1c(=O)c2c(-c3ccccc3)n(-c3cc(Cl)c([N+](=O)[O-])cc3O)cc2n(C)c1=O,/,/,/,/,1.0,/,/,/
CC(C)(C)NS(=O)(=O)c1ccc(C(=O)Nc2ccc3c(c2)OCO3)cc1,-5.3,-1.1,/,1.9,-0.1,/,/,/
NS(=O)(=O)c1cccc(NC(=O)CSc2nc3ccccc3[nH]2)c1,-1.2,-0.2,9.7,-0.7,7.8*,16.0*,2.5,9.6
COc1cccc(/C=N/Nc2nc3ccccc3[nH]2)c1O,2.9,-3.5,54.4,2.1,8.8*,10.4*,95.8*,7.3
O=C(CNC(=O)c1ccc(Cl)cc1Cl)Nc1ccc(F)cc1,-1.9,0.4,14.6,0.0,10.3*,26.7*,-1.2,13.9
Cc1ccc(NS(=O)(=O)c2cccc(C(=O)N3CCOCC3)c2)cc1,-1.2,1.8,10.4,-0.5,-0.3,/,/,/
COc1cc(OC)c(-c2c3cc(O)c(=O)cc-3oc3cc(O)c(O)cc23)cc1OC,-2.3,-2.3,19.9,-2.3,-1.0,/,/,/
CS(=O)(=O)c1ccc(Cl)c(NC(=O)c2ccc(-n3cncn3)c([N+](=O)[O-])c2)c1,/,-2.3,/,/,57.2*,81.4*,5.8,67.0*
